Source: ChEMBL document CHEMBL1152579, “Substrate specificity effects of lipoxygenase products and inhibitors on soybean lipoxygenase-1” (Bioorg Med Chem, 2009)
Counter-ions that a name gives are not always drawn.

Key:
[1] = molecular target: T1, Seed linoleate 13S-lipoxygenase-1 (Glycine max) (UniProt P08170); assay: Mixed-type inhibition of soybean LO1 assessed as increase in arachidonic acid/linoleic acid ratio at 13 uM by substrate specificity assay
T1 sequence (whole entry): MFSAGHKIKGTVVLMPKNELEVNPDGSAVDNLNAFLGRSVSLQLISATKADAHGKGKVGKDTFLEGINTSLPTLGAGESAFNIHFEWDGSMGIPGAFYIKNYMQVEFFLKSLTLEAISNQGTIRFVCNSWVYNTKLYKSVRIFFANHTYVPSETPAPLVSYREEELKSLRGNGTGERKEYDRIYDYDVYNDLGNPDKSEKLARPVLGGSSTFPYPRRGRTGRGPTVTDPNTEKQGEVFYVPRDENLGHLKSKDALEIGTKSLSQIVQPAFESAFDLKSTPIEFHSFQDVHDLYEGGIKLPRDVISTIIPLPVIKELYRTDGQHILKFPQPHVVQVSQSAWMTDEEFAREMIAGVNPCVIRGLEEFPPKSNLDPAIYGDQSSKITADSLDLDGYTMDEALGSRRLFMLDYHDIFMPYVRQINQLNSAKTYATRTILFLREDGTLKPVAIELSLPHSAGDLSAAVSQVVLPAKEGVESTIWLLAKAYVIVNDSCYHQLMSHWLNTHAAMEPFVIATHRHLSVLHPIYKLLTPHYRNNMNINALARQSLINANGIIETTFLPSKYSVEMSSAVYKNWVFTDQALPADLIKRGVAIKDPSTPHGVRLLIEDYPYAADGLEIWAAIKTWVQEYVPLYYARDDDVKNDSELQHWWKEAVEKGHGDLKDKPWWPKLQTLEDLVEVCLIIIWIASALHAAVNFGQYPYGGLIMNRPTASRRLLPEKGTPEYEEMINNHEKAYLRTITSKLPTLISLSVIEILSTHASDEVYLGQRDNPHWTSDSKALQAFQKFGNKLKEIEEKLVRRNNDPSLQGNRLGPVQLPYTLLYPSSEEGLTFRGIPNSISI

[2] = molecular target: T1, Seed linoleate 13S-lipoxygenase-1 (Glycine max); assay: Mixed-type inhibition of soybean LO1 assessed as increase in arachidonic acid/linoleic acid ratio at 65 uM by substrate specificity assay
[3] = molecular target: T1, Seed linoleate 13S-lipoxygenase-1 (Glycine max); assay: Mixed-type inhibition of soybean LO1 assessed as increase in arachidonic acid/linoleic acid ratio at 30 uM by substrate specificity assay
[4] = molecular target: T1, Seed linoleate 13S-lipoxygenase-1 (Glycine max); assay: Inhibition of soybean LO1 assessed as increase in non-endogenous arachidonic acid/linoleic acid maximal ratio by substrate specificity assay
Procedure, shortened: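 Inhibitor titrated into competitive substrate-capture reactions: sLO-1 with 1:1 AA:LA at 1 μM total substrate, 100 mM borate pH 9.2, 22 °C. Product ratio was measured by HPLC at each concentration. The change in (kcat/KM)AA/(kcat/KM)LA ratio was plotted against inhibitor concentration and fit to a saturation curve, giving the maximal ratio at saturation.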

[5] = molecular target: T2, Seed linoleate 13S-lipoxygenase-1 (Glycine max, UniProt P08170); assay: Binding affinity to allosteric site of soybean LO1
T2 sequence (P08170 whole entry): T1 sequence (whole entry)

[6] = molecular target: T1, Seed linoleate 13S-lipoxygenase-1 (Glycine max); assay: Allosteric inhibition of soybean LO1 assessed as increase in arachidonic acid/linoleic acid ratio at 1 uM by substrate specificity assay
[7] = molecular target: T1, Seed linoleate 13S-lipoxygenase-1 (Glycine max); assay: Allosteric inhibition of soybean LO1 assessed as increase in arachidonic acid/linoleic acid ratio at 1 uM by substrate specificity assay
[8] = molecular target: T1, Seed linoleate 13S-lipoxygenase-1 (Glycine max); assay: Allosteric inhibition of soybean LO1 assessed as increase in arachidonic acid/linoleic acid ratio at 10 uM by substrate specificity assay
[9] = molecular target: T1, Seed linoleate 13S-lipoxygenase-1 (Glycine max); assay: Competitive inhibition of soybean LO1 assessed as increase in arachidonic acid/linoleic acid ratio at 5 uM by substrate specificity assay
[10] = molecular target: T1, Seed linoleate 13S-lipoxygenase-1 (Glycine max); assay: Allosteric inhibition of soybean LO1 assessed as increase in arachidonic acid/linoleic acid ratio at 0.5 uM by substrate specificity assay
[11] = molecular target: T1, Seed linoleate 13S-lipoxygenase-1 (Glycine max); assay: Allosteric inhibition of soybean LO1 assessed as increase in arachidonic acid/linoleic acid ratio at 5 uM by substrate specificity assay
[12] = molecular target: T2, Seed linoleate 13S-lipoxygenase-1; assay: Binding affinity to soybean LO1

CCCCCC/C=C\CCCCCCCCOS(=O)(=O)O
Ratio [1]: 2.3 | Ratio [2]: 4 | Ratio [3]: 3 | Ratio [4]: 7.4 | Ki [5]: 140 µM

CCCCCCCC/C=C\CCCCCCCCOS(=O)(=O)O [OLEYL SULFATE]
Ratio [6]: 3.2 | Ratio [7]: 3.2 | Ratio [8]: 4.8 | Ratio [9]: 4.7 | Ratio [4]: 5.4 | Ratio [10]: 2.5 | Ratio [11]: 4.8 | Ki [12]: 0.7 µM
